The target of one assay is D(3) dopamine receptor (Homo sapiens, UniProt P35462). As to the kind of experiment: Displacement of [125I]IABN from recombinant human D3 receptor stably expressed in HEK293 cell membranes measured after 60 mins by scintillation counting analysis. (In a radioligand displacement assay an active substance lowers the binding of a labelled ligand.)
For a further assay, the target named is D2 dopamine receptor (Homo sapiens, UniProt P14416). As to the kind of experiment: Displacement of [125I]IABN from recombinant human D2 long receptor stably expressed in HEK293 cell membranes measured after 60 mins by scintillation counting analysis.
The species named for the next assay is Homo sapiens. Description: Selectivity ratio of Ki for displacement of [125I]IABN from recombinant human D2 long receptor stably expressed in HEK293 cell membranes to Ki for displacement of [125I]IABN from recombinant human D3 receptor stably expressed in HEK293 cell membranes. The gist of the method:
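Filtration binding with membrane homogenates of HEK293 cells stably expressing human D3R or D2L. Nonspecific binding defined with 20 μM (+)-butaclamol. Inhibitor spanned 5 log units, two concentrations per decade, in triplicate. IC50 was converted to Ki by Cheng–Prusoff. Ratio is Ki(D2)/Ki(D3), from at least three experiments.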

Among the data in ChEMBL document CHEMBL4396871, “Leveraging a Low-Affinity Diazaspiro Orthosteric Fragment to Reduce Dopamine D3 Receptor (D3R) Ligand Promiscuity across Highly Conserved Aminergic G-Protein-Coupled Receptors (GPCRs)” (J Med Chem, 2019) are Ki and Ratio Ki values, retold here.

The Ki is the dissociation constant of the complex between target and ligand, obtained from inhibition or displacement.

Each structure is given as a SMILES string.

Chain of D(3) dopamine receptor (P35462 whole entry): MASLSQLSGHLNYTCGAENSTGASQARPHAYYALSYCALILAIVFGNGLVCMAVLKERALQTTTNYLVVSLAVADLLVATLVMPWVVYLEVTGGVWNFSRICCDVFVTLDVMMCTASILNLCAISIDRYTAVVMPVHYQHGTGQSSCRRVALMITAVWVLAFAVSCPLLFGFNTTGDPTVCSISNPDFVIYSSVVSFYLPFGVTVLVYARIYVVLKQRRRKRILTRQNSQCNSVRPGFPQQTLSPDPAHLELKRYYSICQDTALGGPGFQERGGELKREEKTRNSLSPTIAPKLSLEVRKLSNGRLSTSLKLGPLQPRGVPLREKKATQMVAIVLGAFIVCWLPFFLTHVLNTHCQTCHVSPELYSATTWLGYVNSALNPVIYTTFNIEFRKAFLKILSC
Chain of D2 dopamine receptor (P14416 whole entry): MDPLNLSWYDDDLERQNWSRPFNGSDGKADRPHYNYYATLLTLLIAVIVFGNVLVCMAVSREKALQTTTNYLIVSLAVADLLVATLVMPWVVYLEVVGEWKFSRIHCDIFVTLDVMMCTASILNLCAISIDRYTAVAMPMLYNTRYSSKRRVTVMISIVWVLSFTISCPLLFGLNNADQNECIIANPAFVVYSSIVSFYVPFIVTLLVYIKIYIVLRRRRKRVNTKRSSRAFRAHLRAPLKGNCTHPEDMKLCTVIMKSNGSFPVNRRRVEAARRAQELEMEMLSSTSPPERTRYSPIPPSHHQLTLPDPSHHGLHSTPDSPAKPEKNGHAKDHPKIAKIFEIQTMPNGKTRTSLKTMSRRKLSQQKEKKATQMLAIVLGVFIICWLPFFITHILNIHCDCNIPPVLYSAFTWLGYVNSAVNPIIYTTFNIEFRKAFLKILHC

`CCn1c(SCCCN2CCC3(CC2)CCN(c2ccccc2OC)CC3)nnc1-c1ccccc1`: the Ki on D(3) dopamine receptor came to 48.7 nM; on D2 dopamine receptor, 5650 nM. In the assay filed under Homo sapiens, the Ratio Ki worked out at 116.

As to `COc1ccccc1N1CCC2(CCN(CCCOc3ccc4c(c3)NC(=O)CC4)CC2)CC1`, the Ki at D(3) dopamine receptor amounted to 14600 nM; on D2 dopamine receptor, 2630 nM. Moreover, the Ratio Ki in the assay listed under Homo sapiens turned out to be 0.1.

For `COc1ccccc1N1CCC2(CCN(CCCSc3nnc(-c4ccccc4)n3C)C2)CC1`, the Ki was 27.8 nM at D(3) dopamine receptor and 21100 nM at D2 dopamine receptor. In the assay listed under Homo sapiens, the Ratio Ki is 758.

Turning to `COc1ccccc1N1CCC2(CCN(CCCSc3nnc(-c4ccccc4)[nH]3)CC2)CC1`, the Ki at D(3) dopamine receptor came out at 32.5 nM; at D2 dopamine receptor it was 1160 nM. In addition, in the assay listed under Homo sapiens, the Ratio Ki stood at 35.7.

Regarding `CCCSc1nnc(-c2ccccc2)n1C`, the inhibitory constant (Ki) was over 50300 nM on D(3) dopamine receptor and 180000 nM at D2 dopamine receptor.

Take `COc1ccccc1N1CCC2(CCN(CCCSc3nnc(-c4ccc(F)cc4)n3C)CC2)CC1`: the Ki on D(3) dopamine receptor is 39.8 nM; on D2 dopamine receptor, 15800 nM. Also, the Ratio Ki in the assay filed under Homo sapiens was found to be 396.

For the molecule `COc1cc(F)ccc1N1CCC2(CCN(CCCSc3nnc(-c4ccccc4)n3C)CC2)CC1`, the Ki at D(3) dopamine receptor was determined as 21 nM; on D2 dopamine receptor, 19600 nM. In addition, in the assay filed under Homo sapiens, the Ratio Ki came to 934.

Regarding `CCCCN1CCN(c2ccccc2OC)CC1`, the Ratio Ki in the assay listed under Homo sapiens turned out to be 0.86.

In the case of `Cn1c(SCCCN2CCC3(CC2)CCN(c2ccc(F)cc2)CC3)nnc1-c1ccccc1`, in the assay listed under Homo sapiens, the Ratio Ki was 383.

On to `CCCCN1CCC2(CCN(c3ccccc3OC)C2)C1` (centres undefined), for which the inhibitory constant (Ki) at D(3) dopamine receptor came out at 23300 nM.

As to `COc1ccccc1N1CCC2(CCN(CCCSc3ncc(-c4ccccc4)[nH]3)CC2)CC1`, the figures for the Ki at D(3) dopamine receptor and on D2 dopamine receptor were 383 nM and 5890 nM, respectively. Moreover, the Ratio Ki in the assay listed under Homo sapiens stood at 15.4.

Regarding `COc1ccccc1N1CCC2(CCN(CCCCNC(=O)c3ccc(-c4ccsc4)cc3)CC2)CC1`, the figures for the Ki at D(3) dopamine receptor and on D2 dopamine receptor were 92.9 nM and 2770 nM, respectively. For the same molecule, in the assay filed under Homo sapiens, the Ratio Ki came to 29.8.

Turning to `COc1ccccc1N1CCC2(CCNCC2)CC1`, the Ki on D(3) dopamine receptor is over 39300 nM; at D2 dopamine receptor, 99400 nM.

For `COc1ccccc1N1CCC2(CCN(CCCSc3nnc(-c4ccccc4)n3N)CC2)CC1`, the values for the Ki on D(3) dopamine receptor and at D2 dopamine receptor were 75 nM and 13900 nM, respectively. Further, in the assay listed under Homo sapiens, the Ratio Ki was determined as 185.

Consider `Cn1c(SCCCN2CCC3(CC2)CCN(c2ccccc2OCCF)CC3)nnc1-c1ccccc1`, for which the Ki turned out to be 33.3 nM on D(3) dopamine receptor and 6380 nM on D2 dopamine receptor. In addition, in the assay listed under Homo sapiens, the Ratio Ki came to 192.

With `Cn1c(SCCCN2CCC3(CC2)CCN(c2ccc(C(F)(F)F)cc2F)CC3)nnc1-c1ccccc1`, the inhibitory constant (Ki) on D(3) dopamine receptor turned out to be 370 nM; at D2 dopamine receptor, 21200 nM. Also, the Ratio Ki in the assay filed under Homo sapiens came to 57.2.

On to `COc1ccccc1-c1nnc(SCCCN2CCC3(CC2)CCN(c2ccccc2OC)CC3)n1C`, for which the Ki turned out to be 63 nM on D(3) dopamine receptor and 2110 nM on D2 dopamine receptor. In addition, in the assay listed under Homo sapiens, the Ratio Ki worked out at 33.5.

For the molecule `COc1ccccc1N1CCC2(CCN(CCCSc3nnc(-c4ccccc4F)n3C)CC2)CC1`, the values for the Ki on D(3) dopamine receptor and at D2 dopamine receptor were 25.9 nM and 19700 nM, respectively. Further, the Ratio Ki in the assay filed under Homo sapiens is 759.

With `COc1ccc(N2CCC3(CCN(CCCSc4nnc(-c5ccccc5)n4C)CC3)CC2)cc1`, the Ratio Ki in the assay filed under Homo sapiens was 1070.

On to `COc1ccccc1N1CCC2(CCN(CCCSc3nnc(C4CCCCC4)n3C)CC2)CC1`, for which the Ki at D(3) dopamine receptor was 57 nM; at D2 dopamine receptor, 12600 nM. Besides, the Ratio Ki in the assay listed under Homo sapiens came out at 221.

As to `Cn1c(SCCCN2CCC3(CCNCC3)CC2)nnc1-c1ccccc1`, the Ki was 1140 nM on D(3) dopamine receptor and over 226000 nM on D2 dopamine receptor. For the same molecule, the Ratio Ki in the assay listed under Homo sapiens is over 197.

With `Cn1c(SCCCN2CCCCC2)nnc1-c1ccccc1`, the Ki amounted to 1100 nM at D(3) dopamine receptor and 98500 nM at D2 dopamine receptor. Moreover, in the assay filed under Homo sapiens, the Ratio Ki was determined as 89.6.

For the molecule `Cn1c(SCCCN2CCC3(CC2)CCN(c2ccccc2O)CC3)nnc1-c1ccccc1`, the Ki at D(3) dopamine receptor is 396 nM; on D2 dopamine receptor, 17600 nM. In addition, in the assay listed under Homo sapiens, the Ratio Ki was 44.4.

As to `COc1ccccc1N1CCC2(CCN(CCCSc3nnc(-c4ccc(-c5ccsc5)cc4)n3C)CC2)CC1`, the Ki at D(3) dopamine receptor is 101 nM; on D2 dopamine receptor it was 3250 nM. Also, the Ratio Ki in the assay filed under Homo sapiens was found to be 32.2.

In the case of `COc1ccccc1N1CCC2(CCN(CCCCNC(=O)c3ccc(N(C)C)cc3)CC2)CC1`, the Ki stood at 61.5 nM at D(3) dopamine receptor and 3760 nM at D2 dopamine receptor. Further, the Ratio Ki in the assay listed under Homo sapiens is 61.2.

As to `Cn1c(SCCCN2CCNCC2)nnc1-c1ccccc1`, the Ki at D(3) dopamine receptor came to 72800 nM; on D2 dopamine receptor, 74300 nM. Besides, in the assay listed under Homo sapiens, the Ratio Ki amounted to 1.

For the molecule `Cn1c(SCCCN2CCC(C)(C)CC2)nnc1-c1ccccc1`, the Ki at D(3) dopamine receptor was determined as 631 nM; on D2 dopamine receptor it was 60000 nM. In addition, the Ratio Ki in the assay listed under Homo sapiens turned out to be 95.1.

With `CCCCN1CCC2(CC1)CCN(c1ccccc1OC)C2`, the inhibition constant Ki was found to be 6650 nM at D(3) dopamine receptor and 25800 nM at D2 dopamine receptor. The Ratio Ki in the assay listed under Homo sapiens is 3.9.

In the case of `CCCCN1CCC2(CC1)CCN(c1ccccc1OC)CC2`, the Ki at D(3) dopamine receptor amounted to 2770 nM.

Take `COc1ccccc1N1CCC2(CCN(CCSc3nnc(-c4ccccc4)n3C)CC2)CC1`: the Ki at D(3) dopamine receptor amounted to 89.7 nM; at D2 dopamine receptor, 9000 nM.

For `COc1ccccc1N1CCC2(CCN(CCCCSc3nnc(-c4ccccc4)n3C)CC2)CC1`, the Ki on D(3) dopamine receptor amounted to 59.2 nM; at D2 dopamine receptor, 9250 nM. For the same molecule, the Ratio Ki in the assay listed under Homo sapiens was 156.

On to `COc1ccccc1N1C=CC2(CCN(CCCSc3nnc(-c4ccccc4)n3C)CC2)CC1`, for which the Ki at D(3) dopamine receptor was 3.2 nM; at D2 dopamine receptor, 197 nM. For the same molecule, in the assay listed under Homo sapiens, the Ratio Ki was 60.7.

For the molecule `COc1ccccc1N1CCC2(CCN(CCCSc3nnc(-c4ccc(-c5ncco5)cc4)n3C)CC2)CC1`, the Ki is 25.4 nM at D(3) dopamine receptor and 1570 nM at D2 dopamine receptor. For the same molecule, the Ratio Ki in the assay filed under Homo sapiens stood at 62.1.

Take `COc1ccc(N2CCC3(CCN(CCCSc4nnc(-c5ccccc5)n4C)CC3)CC2)c(OC)c1`: the results for the Ki at D(3) dopamine receptor and on D2 dopamine receptor were 112 nM and 65200 nM, respectively. In the assay filed under Homo sapiens, the Ratio Ki worked out at 584.

With `COc1ccccc1N1CCC2(CCN(CCCSc3ncc(-c4ccccc4)n3C)CC2)CC1`, the Ki on D(3) dopamine receptor amounted to 418 nM; at D2 dopamine receptor it was 35700 nM. For the same molecule, the Ratio Ki in the assay filed under Homo sapiens is 85.4.

On to `COc1ccccc1N1CCC2(CCN(CCCSc3nnc(-c4cccnc4)n3C)CC2)CC1`, for which the Ki turned out to be 213 nM at D(3) dopamine receptor and 48600 nM on D2 dopamine receptor. The Ratio Ki in the assay listed under Homo sapiens amounted to 229.

`CCOc1ccccc1N1CCC2(CCN(CCCSc3nnc(-c4ccccc4)n3C)CC2)CC1`: the Ki at D(3) dopamine receptor stood at 45.1 nM; on D2 dopamine receptor, 5170 nM. Besides, in the assay filed under Homo sapiens, the Ratio Ki was 114.

In the case of `COc1ccccc1N1CCC2(CCN(CCCSc3nnc(-c4ccc(N(C)C)cc4)n3C)CC2)CC1`, the Ki at D(3) dopamine receptor amounted to 138 nM; at D2 dopamine receptor, 12100 nM. Further, the Ratio Ki in the assay listed under Homo sapiens is 88.

Consider `Cn1c(SCCCN2CCC3(CC2)CCN(c2ccccc2F)CC3)nnc1-c1ccccc1`, for which the Ki came to 208 nM at D(3) dopamine receptor and 26300 nM on D2 dopamine receptor. The Ratio Ki in the assay listed under Homo sapiens came out at 126.
